Assays:
[1] = molecular target: T1, Cholecystokinin receptor type A (Rattus norvegicus, UniProt P30551); assay: Inhibitory concentration against radioligand [3 H]L-364,718 binding to gastrin/Cholecystokinin type A receptor from rat pancreas
T1 sequence (P30551 whole entry): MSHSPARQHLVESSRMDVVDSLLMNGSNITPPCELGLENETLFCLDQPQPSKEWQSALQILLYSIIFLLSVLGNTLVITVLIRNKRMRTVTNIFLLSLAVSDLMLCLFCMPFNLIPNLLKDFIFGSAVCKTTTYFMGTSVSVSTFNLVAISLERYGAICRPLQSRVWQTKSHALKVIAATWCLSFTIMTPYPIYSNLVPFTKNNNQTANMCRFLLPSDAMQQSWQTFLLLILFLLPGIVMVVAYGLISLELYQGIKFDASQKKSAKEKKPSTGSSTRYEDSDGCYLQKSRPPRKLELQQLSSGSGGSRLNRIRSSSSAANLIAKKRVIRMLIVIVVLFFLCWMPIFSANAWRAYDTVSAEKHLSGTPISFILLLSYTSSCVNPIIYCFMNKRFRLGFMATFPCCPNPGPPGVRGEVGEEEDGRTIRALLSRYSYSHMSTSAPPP
Summary of the method: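 Rat pancreas membranes in 50 mM Tris-HCl pH 7.7 containing BSA, MgCl2, bacitracin and DTT. Incubated 30 min at 37 °C with [3H]L-364,718 and compound (in DMSO). Filtration, scintillation counting. Nonspecific binding with […] L-364,718. IC50 is the concentration inhibiting specific binding by 50%.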

[2] = molecular target: T2, Gastrin/cholecystokinin type B receptor (Rattus norvegicus, UniProt P30553); assay: Inhibitory concentration against radioligand [125I]CCK-8 binding to gastrin/Cholecystokinin type B receptor from rat brain
T2 sequence (P30553 whole entry): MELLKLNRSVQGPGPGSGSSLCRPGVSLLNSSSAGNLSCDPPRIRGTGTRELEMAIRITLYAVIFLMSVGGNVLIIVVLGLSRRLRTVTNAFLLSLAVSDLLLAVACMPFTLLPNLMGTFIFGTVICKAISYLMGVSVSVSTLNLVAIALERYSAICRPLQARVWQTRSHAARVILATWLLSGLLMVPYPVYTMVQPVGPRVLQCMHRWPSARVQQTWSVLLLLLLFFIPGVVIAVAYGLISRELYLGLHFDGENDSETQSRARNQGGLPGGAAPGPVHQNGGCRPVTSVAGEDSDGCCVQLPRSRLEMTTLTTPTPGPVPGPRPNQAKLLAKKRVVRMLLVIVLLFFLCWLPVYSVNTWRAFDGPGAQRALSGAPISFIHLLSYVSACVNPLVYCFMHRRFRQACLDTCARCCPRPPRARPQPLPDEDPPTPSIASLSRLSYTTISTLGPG
Summary of the method: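 SD rat whole-brain membranes prepared by sucrose homogenisation, differential centrifugation and Triton X-100 wash. Incubated 120 min at 25 °C with [125I]BH-CCK-8 and compound (in DMSO) in 10 mM HEPES pH 6.5 with NaCl, MgCl2, EDTA, bacitracin. Filtration, γ-counting. Nonspecific binding with […] CCK-8. IC50 is the concentration giving 50% inhibition of specific binding.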

Rattus norvegicus [3] = assay: Inhibition of pentagastrin-induced gastric acid secretion in anathesized rats at 0.1 uM/Kg upon intravenous administration; type: functional, Stomach
Summary of the method: (§1)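 Anesthetized rats, pylorus-ligated with duodenal cannula. Stomach perfused with saline (pH 7.0) at 3 mL/min. Acid output by continuous pH-stat titration with 25 mM NaOH to pH 7.0, per 10 min. Pentagastrin infused iv via femoral vein. Compound in polyethylene glycol 300 given iv 1 h after pentagastrin start. ED50 is the dose reducing acid to 50% of maximum.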

[4] = molecular target: Cholecystokinin receptor (Rattus norvegicus) (UniProt P30551+P30553); assay: Ratio of inhibitory concentration; CCK-A receptor to CCK-B receptor; type: protein assay
Canis familiaris [5] = assay: Compound at an peroral dose of 3 uM/Kg was tested for the inhibition of pentagastrin-induced gastric acid secretion in heidenhain pouch dogs; type: functional, Canis lupus familiaris, Stomach
Summary of the method: (§2)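 Male beagle dogs with Heidenhain pouch, food withheld 18 h (water free). Pentagastrin 8 µmol/kg/h infused via femoral vein from 3 h before until 6 h after oral dosing. Gastric juice collected every 15 min; acidity by automatic titration with 0.05 N NaOH to pH 7.0. Inhibition relative to values just before dosing.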

Rattus norvegicus [6] = assay: Inhibition of pentagastrin-induced gastric acid secretion in Dawley rats following intravenous administration; type: functional; conditions: Stomach; summary of the method: as §1
Canis familiaris [7] = assay: Compound at an peroral dose of 1 umol/kg was tested for the inhibition of pentagastrin-induced gastric acid secretion in heidenhain pouch dogs; type: functional; conditions: Canis lupus familiaris, Stomach, po; summary of the method: as §2
Rattus norvegicus [8] = assay: Inhibition of pentagastrin-induced gastric acid secretion in anathesized rats upon intravenous administration; type: functional; conditions: Stomach; summary of the method: as §1
Canis familiaris [9] = assay: Concentration required to inhibit pentagastrin-induced gastric acid secretion in heidenhain pouch dogs upon peroral administration; type: functional; conditions: Canis lupus familiaris, Stomach, po; summary of the method: as §2
Canis familiaris [10] = assay: Concentration required to inhibit pentagastrin-induced gastric acid secretion in heidenhain pouch dogs upon intravenous administration; type: functional; conditions: Canis lupus familiaris, Stomach
Summary of the method: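 Male beagle dogs with Heidenhain pouch, fasted 18 h with water allowed. Pentagastrin infused at 8 µmol/kg/h through femoral vein. Compound dissolved in DMF and given iv 3 h after infusion start. Juice collected every 15 min, volume measured, acidity titrated with 0.05 N NaOH to pH 7.0.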

Canis familiaris [11] = assay: Compound at an peroral dose of 0.1 uM/Kg was tested for the inhibition of pentagastrin-induced gastric acid secretion in heidenhain pouch dogs; type: functional, Canis lupus familiaris, Stomach; summary of the method: as §2
Canis familiaris [12] = assay: Compound at an peroral dose of 0.03 uM/Kg was tested for the inhibition of pentagastrin-induced gastric acid secretion in heidenhain pouch dogs; type: functional, Canis lupus familiaris, Stomach; summary of the method: as §2
Canis familiaris [13] = assay: Compound at an peroral dose of 0.3 uM/Kg was tested for the inhibition of pentagastrin-induced gastric acid secretion in heidenhain pouch dogs; type: functional, Canis lupus familiaris, Stomach; summary of the method: as §2
Rattus norvegicus [14] = assay: Inhibition of pentagastrin-induced gastric acid secretion in anathesized rats at 0.03 uM/Kg upon intravenous administration; type: functional, Stomach; summary of the method: as §1

Row | Structure (SMILES) | IC50 [1] | IC50 [2] | Inhibition (Rattus norvegicus [3]) | Ratio [4] | also measured
1 | CCN(CC)c1cccc(NC(=O)N[C@@H]2N=C(c3ccccc3)c3ccccc3N(CC(=O)C(C)(C)C)C2=O)c1 | 558 nM | 0.14 nM | 82% | 3990 | –
2 | CC(C)(C)C(=O)CN1C(=O)C(NC(=O)Nc2cccc(C#N)c2)N=C(c2ccccc2)c2ccccc21 (configuration not stated) | 700 nM | 1.29 nM | 65% | 542 | –
3 | CCN(CC)c1cccc(NC(=O)N[C@@H]2N=C(c3ccccn3)c3ccccc3N(CC(=O)C(C)(C)C)C2=O)c1 | 301 nM | 0.11 nM | 74% | 2740 | –
4 | CC(C)(C)C(=O)CN1C(=O)[C@H](NC(=O)Nc2cccc(N)c2)N=C(c2ccccc2)c2ccccc21 | – | – | 75% | 1910 | –
5 | CN(C)c1cccc(NC(=O)N[C@@H]2N=C(c3ccccc3)c3ccccc3N(CC(=O)C(C)(C)C)C2=O)c1 | 89 nM | 0.21 nM | 65% | 423 | Inhibition (Canis familiaris [5]): 99%; ED50 (Rattus norvegicus [6]): 0.012 µmol/kg
6 | Cc1cccc(NC(=O)N[C@@H]2N=C(c3ccccc3)c3ccccc3N(CC(=O)c3ccccc3C)C2=O)c1 | – | – | – | 1330 | Inhibition (Canis familiaris [5]): 72%; inhibition in vivo at 1 µmol/kg (Canis familiaris [7]): 26%; ED50 (Rattus norvegicus [8]): 0.0083 µmol/kg; ED50 (Canis familiaris [9]): 1.9 µmol/kg; ED50 (Canis familiaris [10]): 0.026 µmol/kg
7 | CNc1cccc(NC(=O)N[C@@H]2N=C(c3ccccn3)c3ccccc3N(CC(=O)C(C)(C)C)C2=O)c1 [NETAZEPIDE] | – | – | 87% | 5020 | Inhibition (Canis familiaris [11]): 100%; ED50 (Rattus norvegicus [6]): 0.008 µmol/kg; Inhibition (Canis familiaris [12]): 65%; ED50 (Canis familiaris [9]): 0.021 µmol/kg; ED50 (Canis familiaris [10]): 0.018 µmol/kg
8 | CNc1cccc(NC(=O)N[C@@H]2N=C(c3ccccc3)c3ccccc3N(CC(=O)C(C)(C)C)C2=O)c1 | – | – | 80% | 1090 | –
9 | CC(C)(C)C(=O)CN1C(=O)[C@H](NC(=O)Nc2cccc(N)c2)N=C(c2ccccn2)c2ccccc21 | 1820 nM | 0.43 nM | 62% | 4230 | –
10 | CC(C)(C)C(=O)CN1C(=O)C(NC(=O)Nc2cccc([N+](=O)[O-])c2)N=C(c2ccccc2)c2ccccc21 (configuration not stated) | 589 nM | 0.16 nM | 76% | 3680 | –
11 | Cc1cccc(NC(=O)N[C@@H]2N=C(c3ccccn3)c3ccccc3N(CC(=O)C(C)(C)C)C2=O)c1 | 470 nM | – | 78% | 1070 | Inhibition (Canis familiaris [5]): 97%; Inhibition (Canis familiaris [13]): 7%
12 | CC(C)(C)C(=O)CN1C(=O)[C@H](NC(=O)Nc2cccc(N3CCCC3)c2)N=C(c2ccccn2)c2ccccc21 | 253 nM | 0.11 nM | 75% | 2300 | –
13 | CC(C)(C)C(=O)CN1C(=O)C(NC(=O)Nc2cccc(NC=O)c2)N=C(c2ccccc2)c2ccccc21 (configuration not stated) | 561 nM | 0.59 nM | 74% | 951 | –
14 | CC(C)(C)C(=O)CN1C(=O)[C@H](NC(=O)Nc2cccc(N3CCCCC3)c2)N=C(c2ccccn2)c2ccccc21 | 944 nM | 0.84 nM | 55% | 1120 | –
15 | CN(C)c1cccc(NC(=O)N[C@@H]2N=C(c3ccccn3)c3ccccc3N(CC(=O)C(C)(C)C)C2=O)c1 | – | – | – | 565 | Inhibition (Canis familiaris [11]): 98%; ED50 (Rattus norvegicus [6]): 0.011 µmol/kg; Inhibition (Canis familiaris [12]): 77%; Inhibition (Rattus norvegicus [14]): 65%; ED50 (Canis familiaris [10]): 0.014 µmol/kg
16 | CC(C)(C)C(=O)CN1C(=O)[C@H](NC(=O)Nc2cccc(N3CCCC3)c2)N=C(c2ccccc2)c2ccccc21 | 157 nM | 0.17 nM | 79% | 923 | –
17 | Cc1cccc(NC(=O)N[C@@H]2N=C(c3ccccc3)c3ccccc3N(CC(=O)C(C)(C)C)C2=O)c1 | 111 nM | 0.52 nM | – | 213 | Inhibition (Canis familiaris [5]): 53%; Inhibition (Rattus norvegicus [14]): 77%
18 | CC(C)(C)C(=O)CN1C(=O)C(NC(=O)Nc2cccc(C(=O)O)c2)N=C(c2ccccc2)c2ccccc21 (configuration not stated) | 2060 nM | 3.29 nM | 56% | 626 | –
19 | CN(C)c1cccc(NC(=O)N[C@H]2N=C(c3ccccn3)c3ccccc3N(CC(=O)C(C)(C)C)C2=O)c1 | 572 nM | 1.26 nM | – | 454 | –

From ChEMBL document CHEMBL1130288, “(3R)-N-(1-(tert-butylcarbonylmethyl)-2,3-dihydro-2-oxo-5-(2-pyridyl)-1H-1,4-benzodiazepin-3-yl)-N'-(3-(methylamino)phenyl)urea (YF476): a potent and orally active gastrin/CCK-B antagonist” (J Med Chem, 1997)
